Activity calls are given as the source filed them. The rule behind the calls is not given here.
Assays:
Mus musculus [1] = experiment: Antiinflammatory activity against streptozotocin induced C57BL/6 mouse STAM model assessed as increase in Runx3 mRNA expression administered at 10 mg/kg, po for 3 weeks; format: functional, organism-based
Procedure, shortened: (§1)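 STAM mice: male C57BL/6 pups given streptozotocin (200 μg per mouse) at day 2, high-fat diet from week 4, oral dosing at 10 mg/kg once daily from weeks 6–9. Liver total RNA reverse transcribed. qPCR run for 40 cycles of 95 °C 15 s, 55–60 °C 15 s, 72 °C 30 s. Comparative Ct method, normalized to GAPDH/18S, compared with control group.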

Mus musculus [2] = experiment: Antiinflammatory activity in streptozotocin induced C57BL/6 mouse STAM model assessed as reduction of ALT level administered at 10 mg/kg, po daily for 3 weeks; format: functional, organism-based
Procedure, shortened: (§2)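 Streptozotocin (200 μg per mouse) given to two-day-old male C57BL/6 pups, high-fat diet from four weeks. Oral dosing at 10 mg/kg once daily for three weeks, starting at six weeks of age. Under anesthesia 500 μl blood collected and serum separated for TNF-α, ALT and glucose. Means ± SE; one-way ANOVA with Newman–Keuls test.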

[3] = Toxicity in streptozotocin induced C57BL/6 mouse STAM model assessed as change in white adipose tissue weight at 10 mg/kg, po daily for 3 weeks; format: organism-based; details: in vivo, 504 h
Procedure, shortened: (§3)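 In STAM mice (male C57BL/6, streptozotocin 200 μg per mouse at day 2, high-fat diet from week 4), oral dosing at 10 mg/kg once daily from six to nine weeks. Body weight recorded daily between 15:00 and 17:00. Liver, kidney and white adipose tissue weights expressed relative to body weight. Means ± SE; one-way ANOVA with Newman–Keuls test.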

Mus musculus [4] = experiment: Antiinflammatory activity against streptozotocin induced C57BL/6 mouse STAM model assessed as reduction of IFN-gamma expression administered at 10 mg/kg, po for 3 weeks; format: functional, organism-based; procedure, shortened: as §1
[5] = Toxicity in streptozotocin induced C57BL/6 mouse STAM model assessed as change in kidney weight at 10 mg/kg, po daily for 3 weeks; format: organism-based; details: in vivo, 504 h; procedure, shortened: as §3
Mus musculus [6] = experiment: Antiinflammatory activity in streptozotocin induced C57BL/6 mouse STAM model assessed as reduction of TNF-alpha level administered at 10 mg/kg, po daily for 3 weeks; format: functional, organism-based; procedure, shortened: as §2
Mus musculus [7] = experiment: Anti-NASH activity in streptozotocin induced C57BL/6 mouse STAM model administered at 10 mg/kg, po daily for 3 weeks by hematoxylin and eosin staining analysis; format: functional, organism-based
Procedure, shortened: (§4)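 Male C57BL/6 pups given streptozotocin (200 μg per mouse) at two days old, high-fat diet from four weeks. Dosed orally once daily at 10 mg/kg from six to nine weeks of age. Liver fixed in 10% neutral buffered formalin and paraffin-embedded. 5-μm sections stained with H&E, or with Oil Red O for hepatic lipid.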

[8] = Toxicity in streptozotocin induced C57BL/6 mouse STAM model assessed as change in liver weight at 10 mg/kg, po daily for 3 weeks; format: organism-based; details: in vivo, 504 h; procedure, shortened: as §3
Mus musculus [9] = experiment: Anti-NASH activity in streptozotocin induced C57BL/6 mouse STAM model assessed as reduction of liver steatosis administered at 10 mg/kg, po daily for 3 weeks by oil red O staining analysis; format: functional, organism-based; procedure, shortened: as §4
[10] = Toxicity in streptozotocin induced C57BL/6 mouse STAM model assessed as change in body weight at 10 mg/kg, po daily for 3 weeks; format: organism-based; details: in vivo, 504 h; procedure, shortened: as §3
[11] = biological target: Histone-lysine N-methyltransferase EZH2 (Mus musculus) (UniProt Q61188); experiment: In vivo inhibition of EZH2 in streptozotocin induced C57BL/6 mouse STAM model assessed as reduction mRNA level administered at 10 mg/kg, po for 3 weeks; format: functional, organism-based; procedure, shortened: as §1
Mus musculus [12] = experiment: Antiinflammatory activity in streptozotocin induced C57BL/6 mouse STAM model assessed as reduction of glucose level administered at 10 mg/kg, po daily for 3 weeks; format: functional, organism-based; procedure, shortened: as §2

Sequence of Histone-lysine N-methyltransferase EZH2 (Mus musculus) (Q61188 whole entry): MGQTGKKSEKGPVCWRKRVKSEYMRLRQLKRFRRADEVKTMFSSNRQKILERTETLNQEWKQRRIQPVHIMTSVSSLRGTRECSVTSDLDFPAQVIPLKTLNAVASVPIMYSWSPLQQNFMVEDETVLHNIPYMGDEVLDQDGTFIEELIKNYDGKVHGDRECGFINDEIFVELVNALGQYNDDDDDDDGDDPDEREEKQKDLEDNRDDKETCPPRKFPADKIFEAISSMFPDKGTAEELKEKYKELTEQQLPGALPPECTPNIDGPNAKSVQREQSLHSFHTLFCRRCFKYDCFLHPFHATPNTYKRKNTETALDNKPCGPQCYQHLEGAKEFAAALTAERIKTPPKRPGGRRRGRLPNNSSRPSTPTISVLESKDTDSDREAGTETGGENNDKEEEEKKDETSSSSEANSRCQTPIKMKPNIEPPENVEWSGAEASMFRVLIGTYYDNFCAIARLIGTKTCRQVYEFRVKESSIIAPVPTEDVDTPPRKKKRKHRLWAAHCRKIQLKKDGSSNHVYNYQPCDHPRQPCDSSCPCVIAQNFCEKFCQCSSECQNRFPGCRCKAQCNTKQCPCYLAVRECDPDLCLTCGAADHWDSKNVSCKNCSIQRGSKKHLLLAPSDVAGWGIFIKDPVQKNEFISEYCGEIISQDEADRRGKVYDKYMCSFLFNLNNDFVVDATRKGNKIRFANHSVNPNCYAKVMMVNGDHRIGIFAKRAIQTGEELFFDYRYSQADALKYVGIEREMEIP

| Structure (SMILES) | Activity (Mus musculus [1]) | Activity (Mus musculus [2]) | Activity [3] | Activity (Mus musculus [4]) | Activity [5] | Activity (Mus musculus [6]) | Activity (Mus musculus [7]) | Activity [8] | Activity (Mus musculus [9]) | Activity [10] | inhibition [11] | Activity (Mus musculus [12]) |
| --- | --- | --- | --- | --- | --- | --- | --- | --- | --- | --- | --- | --- |
| CCCc1cc(C)[nH]c(=O)c1CNC(=O)c1cc(-c2ccc(N3CCN(C(C)C)CC3)nc2)cc2c1cnn2C(C)C | Active | inactive | Non-Toxic | Active | Non-Toxic | Active | Active | Non-Toxic | Active | Non-Toxic | Active | inactive |
| CCN(c1cc(-c2ccc(CN3CCOCC3)cc2)cc(C(=O)NCc2c(C)cc(C)[nH]c2=O)c1C)C1CCOCC1 [TAZEMETOSTAT] | Active | inactive | Non-Toxic | Active | Non-Toxic | inactive | Active | Non-Toxic | Active | Non-Toxic |  | inactive |
| CC[C@H]1[C@@H](O)[C@@H]2[C@H](CC[C@]3(C)[C@@H]([C@H](C)CCC(=O)O)CC[C@@H]23)[C@@]2(C)CC[C@@H](O)C[C@@H]12 |  |  |  |  |  |  | Active |  | Active |  |  |  |

Source: ChEMBL document CHEMBL5712915, “The Role of the Histone Methyltransferase EZH2 in Liver Inflammation and Fibrosis in STAM NASH Mice” (Biology (Basel), 2020)
